For this assay, the system named is MMP-9 secreted by MCF-7 cells. The assay can be described thus: Gelatin zymography MMP-9 secretion, MCF-7. It is filed as cell-based. To be noted: 80 nM PMA, serum-free medium, MCF-7, vs basal (MMP-9 not detectable). The method in brief: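 Cells attached overnight, then treated 24 or 48 h with test compound or DMSO vehicle in serum-free medium. Conditioned medium was acetone-precipitated (4 volumes, −20 °C, 2 h), and pellets were taken up in non-reducing SDS buffer. Samples were run on a 7.5% gel with 1 mg/mL gelatin, washed in Triton X-100/CaCl2/ZnCl2, incubated overnight at 37 °C, and Coomassie-stained. Mean ± SD of three independent experiments.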

In the case of `CCCCCCCCCCCCCC(=O)O[C@@H]1[C@@H](C)[C@@]2(O)[C@@H](C=C(CO)C[C@]3(O)C(=O)C(C)=C[C@@H]23)[C@@H]2C(C)(C)[C@]12OC(C)=O` [PMA, phorbol 12-myristate 13-acetate], the “secreted MMP-9 level, PMA stimulation” value is listed as “drastically increased”.

Source of the values: publication PMC9883262 (Molecular Metabolism, 2023).
